Compound activity (PubChem)
MrgX1 antag – antagonists of human MrgX1 receptor; 310,000 tested, 1.3% active; B-score at 10 µM; AID 588676; MRGX1-HEK293 calcium flux, Fluo-4, BAM8-22 antagonism; active compounds read low; Q96LB2;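 active means calcium-response B-score plate-corrected more than 3 library SD below zero, starting fluorescence within 5 deviations, no agonist response on first addition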;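 further: peak minus trough fluorescence over baseline after final BAM8-22 challenge near maximal dose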
Target sequence (Q96LB2 whole entry, looked up): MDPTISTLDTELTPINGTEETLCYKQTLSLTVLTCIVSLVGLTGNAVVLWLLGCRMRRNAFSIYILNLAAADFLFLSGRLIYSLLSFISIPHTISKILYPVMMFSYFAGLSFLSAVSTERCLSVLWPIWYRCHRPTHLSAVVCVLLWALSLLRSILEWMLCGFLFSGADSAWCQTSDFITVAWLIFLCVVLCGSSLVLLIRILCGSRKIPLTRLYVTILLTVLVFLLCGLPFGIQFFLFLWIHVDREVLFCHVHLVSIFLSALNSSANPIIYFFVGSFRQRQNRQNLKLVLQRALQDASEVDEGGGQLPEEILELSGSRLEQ
RGS4 inh – inhibitors of human RGS4; B-score at 10 µM; P49798; 310,000 tested, 0.45% active; HEK293 M3R/RGS4 inducible, Fluo-4 calcium flux; active compounds read high; triggered by carbachol at its EC20;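 active means B-score, a plate-corrected calcium signal, over three deviations above library mean, with baseline fluorescence within five deviations of library mean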;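 further: RGS4 expression induced by doxycycline in cells with stable M3 receptor; B-score is computed from the integrated fluorescence ratio over baseline after carbachol; higher B-score means a larger calcium signal and so more RGS4 inhibition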
Target sequence (P49798 whole entry, looked up): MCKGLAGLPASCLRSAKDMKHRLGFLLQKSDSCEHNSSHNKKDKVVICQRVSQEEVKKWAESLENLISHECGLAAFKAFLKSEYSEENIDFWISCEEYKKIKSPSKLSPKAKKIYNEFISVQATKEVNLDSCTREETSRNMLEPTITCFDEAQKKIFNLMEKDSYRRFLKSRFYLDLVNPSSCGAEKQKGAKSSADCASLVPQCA
RGS4 pot – RGS4 potentiation or activation; HEK293 M3R/inducible RGS4, carbachol calcium flux Fluo4; active compounds read low; B-score at 10 µM; 310,000 tested, 0.92% active; AID 463111;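 active means B-score of the integrated calcium signal more than 4 SD below the library mean, with starting fluorescence not abnormally high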;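 further: negative B-score means reduced calcium response which marks RGS4 activation or potentiation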
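Reagent: ECmax carbachol challenge; Test system: M3R-expressing HEK293 line, RGS4 induced by doxycycline; Schedule: overnight RGS4 induction, 30 min dye load 37 °C, 20 min compound RT; Detection: calcium dye Fluo4 fluorescence; Read-out: Agonist-evoked peak-minus-minimum fluorescence over baseline, integrated ratio, B score.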
MrgX1 ag – activates human MrgX1 receptor signaling | Q96LB2 | B-score at 10 µM | MrgX1-HEK293 cells, Fluo-4 calcium fluorescence, agonist mode; active compounds read high | 310,000 tested, 0.44% active;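 active means calcium response B-score plate-corrected fluorescence ratio at least 3 library SD, with starting fluorescence B-score inside 5 SD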
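Test system: Stable human MrgX1 HEK293 cell line | Schedule: Overnight plating before 1 h dye loading | Read-out basis: Baseline-normalised fluorescence change ratio, B-scored | Detection: Kinetic calcium dye fluorescence, Fluo-4 NW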
MrgX1 allo act – human MrgX1 positive allosteric modulation, primary screen | Q96LB2 | MrgX1-HEK293, Fluo-4 calcium flux, FDSS; active compounds read high | B-score at 10 µM | 310,000 tested, 0.63% active | AID 588675;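 active means plate-corrected calcium response at least 3 library SD above typical, normal starting fluorescence, not activating the receptor alone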;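 further: compound read alongside a low EC10 to EC30 dose of BAM8-22 agonist; peak minus trough fluorescence over baseline measured at the second addition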
RGS4 block valid – validation of RGS4 inhibitors; shares compounds with RGS4 inh; HEK293 M3R/RGS4, carbachol calcium Fluo-4 fluorescence; carbachol added at its EC20; 0 = buffer wells, 100 = carbachol control; calcium response, % at 10 µM; 1,700 tested, 65% active; AID 492999;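 active means duplicate-averaged calcium response above the buffer-only control mean plus 5 SD of those controls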;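 further: integrated fluorescence ratio F max minus min over baseline F0; higher response in RGS4-induced cells means RGS4 inhibition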
RGS4 uninduced – counter-screen for RGS4 inhibitors: effect in non-induced cells | shares compounds with RGS4 inh | HEK293 M3R non-induced, carbachol calcium Fluo-4; submaximal (EC20) carbachol stimulus; buffer wells 0%, carbachol control wells 100% | activity (percent), % at 10 µM | 1,900 tested, 20% active; call rule not given here;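 further: RGS4 induction absent so cells express M3R without RGS4; higher means more calcium signal and flags a non-specific hit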
M3R basal Ca ctr – signal in non-induced cells without carbachol, RGS4 inhibitor counter-screen. calcium response (agonist-mode artifact), % at 10 µM. 1,900 tested, 22% active. HEK293 M3R/RGS4 non-induced, Fluo-4 calcium, no carbachol; normalised: buffer wells 0%, carbachol wells 100%. shares compounds with RGS4 inh;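 active means duplicate-averaged calcium rise in uninduced cells above buffer wells' mean plus 5 SD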
The depositor's hits bear a star; i = inactive; / = no result shown. A selection: hits, their analogues and other compounds. The true share with any hit is near 3.5%.

SMILES	MrgX1 antag	RGS4 inh	RGS4 pot	MrgX1 ag	MrgX1 allo act	RGS4 block valid	RGS4 uninduced	M3R basal Ca ctr
Cc1cc(Nc2ccccc2)n2nc(C)c(-c3ccccc3)c2n1	i	i	i	i	i	i	i	i
Cc1ccccc1OCC(=O)NNC(=O)C1CCN(c2ncnc3sc(C)c(C)c23)CC1	i	i	i	i	i	/	/	/
COc1ccc(OCC(=O)NNC(=O)c2cccc(O)c2)cc1	i	i	i	i	i	/	/	/
COc1ccc(N2C(=O)C3CCCN3C2=S)cc1 (configuration not stated)	i	i	i	i	i	/	/	/
COCCNC(=O)c1ccc2c3n(nc2c1)-c1ccc(C)cc1CO3	i	i	i	i	i	/	/	/
COC(=O)c1cn(C(=O)/C=C/c2ccc(OC)c(OC)c2)c2ccccc12	i	4.7*	i	i	i	i	i	i
Cc1ccc(/C=C/C(=O)c2ccccc(=O)c2O)cc1C	i	11*	i	i	i	48%*	i	72%*
Nn1c(=O)[nH]c2c([nH]c3ccccc32)c1=O	i	5.9*	i	i	i	i	i	i
CCn1c(Cc2ccccc2)nnc1SCC(=O)Nc1ccc(C)cc1	i	i	i	i	i	/	/	/
COC(=O)c1ccc(COc2ccccc2/C=C(\C#N)C(=O)Nc2ccccc2C)cc1	i	i	i	i	i	i	i	i
CCN(CC)S(=O)(=O)c1ccc(N2CCCCC2)c(NC(=O)C2CCN(C(=O)c3ccc(F)cc3)CC2)c1	i	i	i	i	i	/	/	/
CN(C)S(=O)(=O)c1cccc(NC(=O)c2ccc(-n3cncn3)c([N+](=O)[O-])c2)c1	i	i	i	i	i	/	/	/
Cc1ccc(Nc2nc(N)nc(CN3CCN(Cc4ccc5c(c4)OCO5)CC3)n2)cc1	i	i	i	i	i	i	i	i
O=C(/C=C/c1cccnc1)c1ccccc1O	i	8.8*	i	i	i	37%*	63%*	8.5%*
C(=N\Nc1nc(-c2ccccc2)cs1)/c1cccnc1	i	i	i	i	i	i	i	i
COc1cc(C=C2C(=O)c3ccccc3C2=O)cc(OC)c1	i	7.5*	i	i	i	8.5%*	i	i
O=C(COC(=O)c1ccc(-c2ccc([N+](=O)[O-])cc2)o1)NC(=O)NC12CC3CC(CC(C3)C1)C2	i	i	i	i	i	/	/	/
COCCN(C(=O)CCl)C(C(=O)NC1CCCCC1)c1ccccc1C (configuration not stated)	i	i	i	i	i	/	/	/
COCCCNC(=S)N(CCCN(C)C)Cc1cc2cc3c(cc2[nH]c1=O)OCCO3	i	i	i	i	i	i	i	i
COc1ccc(/C=C/C(=O)OCC(=O)c2ccc3c(c2)NC(=O)CO3)c(OC)c1	i	i	i	i	i	/	/	/
Cc1cnc(C(=O)NC(Cc2ccccc2)c2ccccc2)cn1 (configuration not stated)	i	i	i	i	i	/	/	/
Cc1ccc2oc(C(=O)Nc3nonc3C)c(C)c2c1	i	i	i	i	i	/	/	/
COc1ccc(S(=O)(=O)NC(CCSC)C(=O)NC2CCCCC2)cc1 (configuration not stated)	i	5.2*	i	i	i	i	i	i
CCOn1c(=O)c(-c2ccc(OC)c(OC)c2)[n+]([O-])c2ccccc21	i	i	i	i	i	i	i	i
O=C(O)c1ccccc1SCCS(=O)(=O)c1ccc(Cl)cc1Cl	i	i	i	i	i	/	/	/
SMILES	MrgX1 antag	RGS4 inh	RGS4 pot	MrgX1 ag	MrgX1 allo act	RGS4 block valid	RGS4 uninduced	M3R basal Ca ctr
FC(F)(F)c1cccc(-c2nn[nH]n2)c1	i	4.8*	i	i	i	i	i	i
COc1ccc(CN2C(=O)/C(=C/c3ccncc3)SC2=S)cc1	i	11*	i	i	i	25%*	i	22%*
Cc1[nH]n(-c2ccccc2)c(=O)c1C(C[N+](=O)[O-])c1ccc(Br)cc1 (configuration not stated)	i	8.4*	i	i	6.8*	32%*	51%*	28%*
CN1CCc2c(sc(NC(=O)C3CCCCC3)c2C(N)=O)C1	i	i	i	i	i	/	/	/
C=CCNc1nnc(SC2CC(=O)N(c3ccc(OC)cc3)C2=O)s1 (configuration not stated)	i	5.7*	i	i	i	9.0%*	i	i
COc1ccc(C=C(C(C)=O)C(C)=O)cc1OC	i	18*	i	i	i	28%*	44%*	i
CCN(c1ccccc1)S(=O)(=O)c1ccc(C(=O)N(CCCN(C)C)c2nc3c(C)cccc3s2)cc1	i	i	i	i	i	/	/	/
CCOC(=O)c1cc(C#N)c(Oc2ccc(F)cc2)nc1-c1ccccc1	i	i	i	i	i	/	/	/
COc1ccc(-c2nsc3c(N4CCN(C(=O)c5ccco5)CC4)ncnc23)cc1	i	i	i	i	i	i	i	i
CN(C)c1ccc(NC(=S)NC23CC4CC(CC(C4)C2)C3)cc1	i	i	i	i	i	/	/	/
O=C(COC(=O)c1ncc(Cl)c(Cl)c1Cl)NCCc1ccccc1	i	i	i	i	i	/	/	/
Cc1ccc(NC(=O)CC2Oc3ccc(C)cc3NC2=O)c(C)c1 (configuration not stated)	i	i	i	i	i	/	/	/
Cc1ccc(C)c(NC(=O)Cc2nc(CCl)cs2)c1	i	i	i	i	i	/	/	/
CC(=O)C1=C(C)NC(=S)NC1c1cccc([N+](=O)[O-])c1 (configuration not stated)	i	i	i	i	6.5*	/	i	i
